Rows were chosen to be rich in hits. Some 2.1% of all compounds tested hit in one or more screens of this group.
Runt-CBFb FRET – inhibitors of RUNX1 Runt–CBFb binding, primary screen, biochemical, FRET, Cerulean-Runt, Venus-CBFb, uHTS; Cerulean-Runt/Venus-CBFb FRET ratio 530/480, 1 h; inhibition, % at 20 µM; 0.46% of 220,000 active;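 active = inhibition over about 50% at 20 µM in the single-dose screen, limit read from the data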;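 note: 0% = DMSO wells and 100% = excess unlabeled CBFb competitor control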
Target sequence (Q01196 whole entry, looked up): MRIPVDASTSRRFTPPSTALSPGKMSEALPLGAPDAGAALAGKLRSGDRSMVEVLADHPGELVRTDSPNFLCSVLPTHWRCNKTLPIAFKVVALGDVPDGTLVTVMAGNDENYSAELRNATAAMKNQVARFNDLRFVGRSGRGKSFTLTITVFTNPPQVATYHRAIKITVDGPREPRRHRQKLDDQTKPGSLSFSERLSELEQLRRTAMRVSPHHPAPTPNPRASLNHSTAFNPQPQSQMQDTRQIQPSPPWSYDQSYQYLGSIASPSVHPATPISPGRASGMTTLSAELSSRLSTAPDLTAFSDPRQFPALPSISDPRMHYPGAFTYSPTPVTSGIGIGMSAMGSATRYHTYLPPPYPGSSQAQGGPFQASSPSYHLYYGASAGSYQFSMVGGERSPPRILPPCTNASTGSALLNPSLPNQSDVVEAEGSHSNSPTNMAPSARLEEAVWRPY
Target sequence (Q13951 whole entry, looked up): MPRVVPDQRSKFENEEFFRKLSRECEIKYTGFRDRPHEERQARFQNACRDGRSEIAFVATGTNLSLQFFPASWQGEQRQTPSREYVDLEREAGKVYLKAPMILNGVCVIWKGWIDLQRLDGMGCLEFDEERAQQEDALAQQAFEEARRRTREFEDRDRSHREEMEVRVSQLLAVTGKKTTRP
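Measured by: fluorescence energy transfer, 422 nm excitation, 530/480 nm emission; Assay system: Cerulean-Runt domain; Medium: Tris pH 7.5 buffer with BSA; Measure: loss of energy transfer signal; Controls: 5 µM unlabeled CBFb as full-inhibition high control; Incubation: protein complex preformed 1 h, compound exposure 1 h, room temperature, dark.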
m-calpain inh – inhibitors of pig calpain II, primary screen, biochemical, fluorogenic peptide substrate, 1536-well. AID 1236, 2008. inhibition, % at 16 µM. 0.37% of 220,000 active. purified calpain II, 30 min;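 active = inhibition above about 50%, limit read from the data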
Runt-SMMHC FRET – inhibitors of RUNX1 Runt–CBFb-SMMHC binding, primary screen, biochemical, FRET, Cerulean-Runt, Venus-CBFb-SMMHC, uHTS; Runt-related transcription factor 1 (Homo sapiens) + Core-binding factor subunit beta …; Cerulean-Runt/Venus-CBFb-SMMHC FRET ratio 530/480, 1 h; inhibition, % at 20 µM; 0.74% of 220,000 active; AID 1434, 2008;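 active = mean inhibition across duplicate retests at 20 µM reaching about 50%, limit read from the data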;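 note: 0% = DMSO wells and 100% = wells with excess untagged CBFb-SMMHC; inhibitors lower the FRET ratio by blocking Runt binding to CBFb-SMMHC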
FAS-TE inh – FAS thioesterase domain inhibitors, primary screen, biochemical, fluorescence intensity, uHTS; Fatty acid synthase (Homo sapiens), P49327; recombinant FAS-TE, OMFH fluorogenic substrate, fluorescence endpoint; inhibition, % at 15 µM; 0.67% of 360,000 active; AID 602261, 2012;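 active = compounds whose normalised, plate-corrected inhibition of enzyme fluorescence in the single-dose primary screen is 50% or more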;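 note: 0% = DMSO with enzyme and 100% = substrate without enzyme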
RanGTP-Impb inh – inhibitors of RanGTP-importin-beta interaction, primary screen, biochemical, FRET, CFP-Ran, YFP-importin-beta, homogeneous. Ran GTPase (GTP-bound) - importin-beta complex. cell-free CFP-Ran/YFP-importin-beta FRET ratio. 1.1% of 300,000 active. inhibition, % (concentration not given with the values);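 active = more than half of the replicate wells show a fall in the fluorescence ratio signal beyond about 16%, limit read from the data, passing the limit was not always enough; inconclusive = exactly half of the replicate wells pass the set limit; inactive = fewer than half of replicates pass the limit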;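 note: 0% = DMSO wells and 100% = Ran loaded with GDP instead of GTP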
Runt-CBFb TRFRET – inhibitors of RUNX1 Runt–CBFb binding, biochemical, TR-FRET | inhibition, % at 20 µM | TR-FRET RUNX1 Runt domain-CBFb binding | shares compounds with Runt-CBFb FRET | AID 1502, 2009 | 20% of 480 active; in the data active = inhibition above about 40%
Starred values were filed as active, the others as inactive; i = inactive; ? = inconclusive; . = not tested or not shown.

SMILES	Runt-CBFb FRET	m-calpain inh	Runt-SMMHC FRET	FAS-TE inh	RanGTP-Impb inh	Runt-CBFb TRFRET
CC(=O)Nc1ccc(C(=O)OCC(=O)NCc2ccc3c(c2)OCO3)cc1	.	.	.	-7	.	.
C=CCNC(=O)/C(C#N)=C/c1c(N(Cc2ccccc2)Cc2ccccc2)nc2ccccn2c1=O	51*	-3	71*	23	4	-8
Nn1c(C2CCC2)nc2cc(Cl)ccc2c1=O	.	.	.	0	-3	.
Cc1ccccc1NC(=O)C1CCCN1S(=O)(=O)c1ccccc1C(F)(F)F (stereo unspecified)	.	.	.	1	.	.
N#Cc1c(C(F)(F)F)cc(-c2ccc(F)cc2)[nH]c1=O	7	i	8	-5	-1	.
Cc1cccc(NC(=O)c2cc([N+](=O)[O-])ccc2N2CCOCC2)c1C	.	.	.	18	.	.
Oc1ccc(-c2cnns2)c(O)c1	73*	-1	.	-5	1	58*
COc1ccc(C2C(C#N)=C(N)N(Nc3ccccc3)C3=C2C(=O)CC(C)(C)C3)cc1C (stereo unspecified)	62*	-109	102*	7	3	-3
Cc1cc(N2C(=O)C(O)=C(C(=O)c3ccco3)C2c2ccccc2F)no1 (stereo unspecified)	.	.	.	-3	3	.
NS(=O)(=O)c1ccc(NC(=S)NC2CCCC2)cc1	55*	9	31	-11	2	-16
CN(C)S(=O)(=O)c1ccc(NC(=O)CN2C(=O)NC3(CCCC3)C2=O)cc1	.	.	.	-2	2	.
CC(C)C(=O)N(c1ccc2oc(=O)sc2c1)S(=O)(=O)c1cccs1	58*	18	37	10	0	38
CCOC(=O)c1cc2c(=O)n3ccccc3nc2n(Cc2ccco2)c1=NC(=O)c1ccc(OC)cc1OC	70*	-388	86*	-1	29*	52*
Cn1c(COc2ccc(Cl)cc2)nnc1SCC(=O)NC1CCCC1	.	.	.	-1	1	.
Oc1ccc(-c2csc(Nc3ncccn3)n2)cc1O	50*	14	35	-8	-2	42*
CCOC(=O)c1cccc(NC(=O)c2ccc(-n3cnnn3)cc2)c1	.	.	.	-11	.	.
CC(=O)Oc1ccc2ccc(=O)oc2c1	51*	-370	85*	2	13	39
Cc1cccc(N2CCc3c2nc2ccc(Br)cc2c3N)c1	57*	-150	78	32	6	-14
Cc1cc(C)nc(SCC(=O)c2cc3ccccc3oc2=O)n1	54*	21	26	-7	-1	14
CC1(C)C(N(O)C(=O)Nc2ccccc2)N(c2cccc(Cl)c2)C(=O)N1O (stereo unspecified)	53*	19	-4	-28	1	-14
CC(=O)Nc1ccc(S(=O)(=O)Nc2cccc3[nH]ncc23)cc1	2	51*	0	-2	-4	.
CSc1ccc(C(=S)N2CCN(C)CC2)cc1	54*	-21	39	-9	-1	-10
COC(=O)c1ccccc1N/C=C1\CCc2c(c(C)nn2-c2ccccn2)C1=O	54*	-403	63*	18	36*	51*
O=C1CCCN1c1ccc([N+](=O)[O-])cc1	.	.	.	-3	.	.
CCOC(=O)CN1NC2(CCCC(C)C2)NC1=S (stereo unspecified)	51*	15	32	-6	?	10
SMILES	Runt-CBFb FRET	m-calpain inh	Runt-SMMHC FRET	FAS-TE inh	RanGTP-Impb inh	Runt-CBFb TRFRET
C/C(CC(=O)NC12CC3CC(CC(C3)C1)C2)=N\NC(=O)c1ccc(F)cc1	.	.	.	1	-2	.
CNc1oc(/C=C/c2cccc(OC)c2)nc1C#N	.	.	.	4	3	.
CC1CCCC(NC(=O)CSc2ncccn2)C1C (stereo unspecified)	.	.	.	-1	.	.
O=C(C#Cc1cccc([N+](=O)[O-])c1)c1ccccc1	51*	-71	30	13	0	28
Oc1ccc(-c2csc(-c3cccnc3)n2)cc1O	53*	-2	33	-5	-1	68*
CN(C)c1nc(-c2cccs2)cc(C(F)(F)F)c1C#N	53*	-13	92*	36	73*	24
N=c1c(C(=O)NC2CCCC2)cc2c(=O)n3ccccc3nc2n1CC1CCCO1 (stereo unspecified)	.	.	.	-9	174*	.
CC(C)(C)c1ccc(/C=C(\C#N)C(=O)Nc2ccccn2)cc1	.	.	.	4	-2	.
O=C(c1ccc(Br)o1)N1CCN(c2ccc(F)cc2)CC1	0	15	1	-4	-2	.
CCOC(=O)c1c(NC(=S)Nc2ccc(OCC)cc2)sc2c1CCN(C)C2	82*	-17	52*	-5	19*	13
O=C1C(=O)N(CCN2CCOCC2)C(c2ccccn2)/C1=C(/O)c1ccccc1 (stereo unspecified)	8	10	6	-10	24*	.
O=C(NCc1ccco1)C1CC(O)CN1C(=O)Nc1ccccc1 (stereo unspecified)	.	.	.	-4	-1	.
CCC(NC(=S)NC1CCCCC1)c1ccc(C)cc1 (stereo unspecified)	.	.	.	11	3	.
CCN1CCN(C(=S)c2ccc(O)cc2)CC1	54*	26	27	-2	4	-5
COc1ccc(-c2cc(-c3ccco3)[nH]c(=O)c2C#N)cc1	22	-44	86*	-8	7	.
Oc1ccc(C(=S)N2CCN(Cc3ccccc3)CC2)cc1	53*	-24	20	-6	3	-6
O=C(/C=C/c1cccs1)NNC(=O)c1ccccc1	.	.	.	-5	.	.
CC(=O)N(c1ccc2oc(=O)sc2c1)S(=O)(=O)c1cccs1	72*	13	63*	-6	7	22
C[C@@]12C(=O)N(c3ccccc3)C(=O)N1[C@@H]1c3ccccc3OC[C@@H]1[C@H]2c1ccccc1	.	.	.	32	.	.
COCC1CCCC1OS(N)(=O)=O (stereo unspecified)	.	.	.	-3	?	.
CN1CCN(C(=S)c2ccc(Br)cc2)CC1	50*	-12	44	-10	?	6
CCOC(=O)c1sc(NC(=O)C2CC(=O)N(c3ccccc3OC)C2)nc1C (stereo unspecified)	.	.	.	-2	.	.
CCOC(=O)C1=C(C)N(c2ccccc2)C(=O)/C1=C\c1ccc(O)c(OC)c1	55*	20	-4	-2	3	60*
COc1cccc(CNC(=O)CN2C(=O)c3ccccc3S2(=O)=O)c1	.	.	.	-3	2	.

Source: PubChem BioAssay (several laboratories)
